Assay results pooled from the literature.

CC(C)C[C@H](NC(=O)[C@H](CCC(=O)O)NC(=O)[C@H](CCCCN)NC(=O)[C@H](CCCCN)NC(=O)[C@H](CC(C)C)NC(=O)[C@H](CC(C)C)NC(=O)[C@H](CCCCN)NC(=O)[C@H](CCCCN)NC(=O)[C@H](CC(C)C)NC(=O)[C@H](CC(C)C)NC(=O)[C@H](CCCCN)NC(=O)[C@H](CCCCN)NC(=O)[C@H](CC(C)C)NC(=O)[C@@H](N)CC(C)C)C(N)=O — IC50 (HCCC9810; cell growth or viability, CCK-8): 10200 nM
CCN(CC)CCOc1ccc2c(c1)C(=O)c1cc(OCCN(CC)CC)ccc1-2 — IC50 (Plasmodium falciparum; parasite growth; DD2; drug-resistant strain, blood stage): 556 nM
N=C(CC(O)c1cc2c(F)cc(F)cc2c2cc(C(F)(F)F)ccc12)Nc1nnc(-c2ccc(F)cc2)o1 (stereo not shown) — IC50 (Plasmodium falciparum; parasite growth, ELISA; 3D7; 72 h, blood stage): > 37000 nM
C[C@@H]1CC[C@H]2[C@@H](C)C(=O)O[C@@H]3O[C@@]4(C)CC[C@@H]1[C@]32OO4 — IC50 (Plasmodium falciparum; parasite growth; K1; drug-resistant strain, blood stage): 0.6 nM
N=C(CC(O)c1cc2c(F)cc(F)cc2c2cc(C(F)(F)F)ccc12)NC1CC(F)(F)C1 (stereo not shown) — IC50 (Plasmodium falciparum; parasite growth, ELISA; 3D7; 72 h, blood stage): 80.2 nM
N.N.[Cl][Pt][Cl] — inhibition (RS4-11; cell growth or viability, ATP luminescence; 10 µM, 72 h): 100%
CC(C)C[C@H](NC(=O)[C@H](CC(C)C)NC(=O)[C@H](CCCCN)NC(=O)[C@H](CCCCN)NC(=O)[C@H](CC(C)C)NC(=O)[C@H](CC(C)C)NC(=O)[C@H](CCCCN)NC(=O)[C@H](CCCCN)NC(=O)[C@H](CC(C)C)NC(=O)[C@H](CCC(=O)O)NC(=O)[C@H](CCCCN)NC(=O)[C@H](CCCCN)NC(=O)[C@H](CC(C)C)NC(=O)[C@@H](N)CC(C)C)C(N)=O — IC50 (HCCC9810; cell growth or viability, CCK-8): 9400 nM
CO[C@H]1C[C@H](O[C@@H]2/C(C)=C/C[C@@H]3C[C@@H](C[C@]4(CC[C@H](C)[C@@H](C5CCCCC5)O4)O3)OC(=O)[C@@H]3C=C(C)/C(=N/O)[C@H]4OC/C(=C\C=C\[C@@H]2C)[C@]43O)O[C@@H](C)[C@@H]1O — IC50 (Plasmodium falciparum; parasite growth; K1; drug-resistant strain, blood stage): 311 nM
CC(C)C[C@H](NC(=O)[C@H](CC(C)C)NC(=O)[C@H](CCCCN)NC(=O)[C@H](CCCCN)NC(=O)[C@H](CCC(=O)O)NC(=O)[C@H](CC(C)C)NC(=O)[C@H](CCCCN)NC(=O)[C@H](CCCCN)NC(=O)[C@H](CC(C)C)NC(=O)[C@H](CC(C)C)NC(=O)[C@H](CCCCN)NC(=O)[C@H](CCCCN)NC(=O)[C@H](CC(C)C)NC(=O)[C@@H](N)CC(C)C)C(N)=O — IC50 (HCCC9810; cell growth or viability, CCK-8): 8320 nM
N=C(CC(O)c1cc2c(F)cc(F)cc2c2cc(C(F)(F)F)ccc12)Nc1ccccc1I (stereo not shown) — IC50 (Plasmodium falciparum; parasite growth, ELISA; 3D7; 72 h, blood stage): 10.9 nM
